Results from PubChem BioAssay AID2097 (Broad Institute, 2009).
In all, about 300,000 compounds went through this assay and about 120 (0.04%) were called active. This is one part of a sample in which actives are shown more often than they occur.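 How the source made its calls: active means more than half of replicate wells score below -50%, meaning over 50% inhibition versus plate controls; inconclusive means some replicates but at most half score below -50%; inactive means no replicate scores below -50%.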

Target: Glycogen synthase kinase-3 beta (Homo sapiens) (UniProt P49841)
Sequence (P49841 whole entry, looked up): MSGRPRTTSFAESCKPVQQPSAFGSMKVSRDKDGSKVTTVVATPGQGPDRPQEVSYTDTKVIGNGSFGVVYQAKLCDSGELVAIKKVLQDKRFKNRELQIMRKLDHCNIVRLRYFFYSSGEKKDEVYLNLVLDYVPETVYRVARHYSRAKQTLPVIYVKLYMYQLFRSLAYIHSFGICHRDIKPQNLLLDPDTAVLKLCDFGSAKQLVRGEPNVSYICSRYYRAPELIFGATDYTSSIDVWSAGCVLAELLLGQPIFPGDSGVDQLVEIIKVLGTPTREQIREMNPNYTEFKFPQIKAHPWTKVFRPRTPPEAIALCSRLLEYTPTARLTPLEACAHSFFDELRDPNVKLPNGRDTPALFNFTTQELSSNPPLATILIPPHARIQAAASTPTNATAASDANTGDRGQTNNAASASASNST
Experiment: human GSK3beta kinase inhibitors, primary screen, biochemical, cell-free homogeneous, HTS (AID 2097);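 further: 0% = median DMSO wells and -100% = median GW8510 positive control wells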
Conditions: GST-GSK3beta kinase, ADP-Glo luminescence, 60 min; at 10 µM; stronger effect = lower value
How it was run: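 Assay system: GST-fused GSK3beta enzyme, cell-free / Medium: Tris pH 7.5 buffer with MgCl2, DTT, BSA, heparin / Also added: peptide substrate plus 25 µM ATP (final) / Compound: 10 µM single point / Timing: kinase reaction with compound 60 min at room temperature / Detection: ADP-Glo luminescence / Benchmarks: DMSO neutral wells and GW8510 at 20 µM as positive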

Activity score (negative = inhibition), inactive:
CCCN1C2CCCC1CC(NC(=O)c1cccc(OC)c1)C2 (stereo not drawn) 2.34%
CN(CCNC(=O)c1cc2c(-c3ccccc3F)nn(C)c2s1)C1CCCCC1 -2.3%
COC(=O)c1ccc(CN2C(=O)NC(c3ccccc3)(c3ccccc3)C2=O)o1 -0.96%
CCn1cc(C(=O)N[C@@H](C)C(=O)NCCO)c(=O)c2cc3c(cc21)OCO3 -0.599%
O=[N+]([O-])c1cc([N+](=O)[O-])c(Oc2cc(F)cc(F)c2F)cc1NN1CCCCC1 -1.52%
CC(NC(=O)C1CCCN(S(=O)(=O)c2ccc(-n3cnnn3)cc2)C1)c1ccc(F)cc1 (stereo not drawn) -1.62%
COc1cc(NC(=O)C2CCN(c3cnccn3)CC2)cc(OC)c1 -0.841%
O=c1[nH]c2ccccc2n2c(-c3ccccc3)nnc12 -0.961%
CCCCN(C(=O)CSCC(=O)Nc1ccc(OC)cc1)c1c(N)n(CCC)c(=O)[nH]c1=O -1.15%
Cc1nnsc1S(=O)(=O)Cc1ccccc1Cl -0.424%
CC(=O)N1c2ccc(S(=O)(=O)N3CCCC(C(=O)Nc4ccc(C)cc4C)C3)cc2CC1C (stereo not drawn) 0.432%
CCOC(OCC)c1ccc(/C=C\c2nccc(N)n2)cc1 -5.66%
Cc1cccc(CCNS(=O)(=O)c2ccc(S(=O)(=O)NC3CCCC3)cc2)c1 -0.921%
COc1ccc(C)cc1N(C)C(=O)c1coc(=O)c2ccccc12 3.14%
COc1ccc(Cl)cc1NC(=O)C(C)N1CCc2ccccc21 (stereo not drawn) 0.322%
COC(=O)[C@]1(C)N[C@H](c2ccc(-c3ccc(Cl)c(Cl)c3)cc2)[C@@H]2C(=O)N(C)C(=O)[C@@H]21 -2.15%
Cc1cc(C)c(S(=O)(=O)c2ccccc2)c(OC(=O)c2c(F)cccc2Cl)n1 7.18%
N#Cc1ccccc1Sc1ccccc1C(=O)OCC(=O)NC1CCCCC1 5.54%
Cc1cc(Br)ccc1NC(=O)c1cnc(N2CCN(c3ccccn3)CC2)c2ccccc12 -4.35%
Cc1nnc(NC(=O)CCC(=O)N2CCC(C)CC2)s1 0.523%
Cc1ccc(NC(=O)c2ccc(CSc3ncnc4nc[nH]c34)cc2)c(C)c1 -7.49%
Cc1ccc2nc(NC(=O)CSc3nc(=O)n(CCCN(C)C)c4c3CCC4)sc2c1 2.91%
Cn1c(=O)c(=O)n(C)c2cc(S(=O)(=O)CCC(=O)N3CCCCC3)ccc21 2.02%
CCN(c1ccc2c(c1)OCO2)S(=O)(=O)c1cc(Br)cc2c1N(C(=O)C1CC1)CC2 -2.85%
CCC1(CC)NC(=O)N(CC(=O)OCC(=O)Nc2ccc(C(F)(F)F)cc2)C1=O -0.836%
COC(=O)c1cc2n(n1)CCCNC2=O 2.64%
O=C(NC1CCCC1)C(NS(=O)(=O)c1ccc(Br)s1)c1ccccc1 (stereo not drawn) -0.275%
O=C(O)c1ccc2c(=O)n3c(nc2c1)/C(=C/c1ccc(OC(F)F)cc1OC(F)F)CC3 -1.21%
COCCNC(=O)C1CCN(S(=O)(=O)c2ccc3c(c2)OCCO3)CC1 -2.22%
O=C(Nc1cccc(F)c1)N1C2CCC1CC(O)(c1cccnc1)C2 (stereo not drawn) 2.54%
CC(C)NS(=O)(=O)c1ccc(OCC(=O)NC2CCCCCC2)cc1 1.95%
CC(C)NC(=O)c1ccccc1S(=O)c1ccccc1C#N (stereo not drawn) -1.11%
CC(=O)Nc1nc2c(s1)C(=O)NCC(C)(C)C2 3.79%
